Screening results (PubChem)
proCasp7 act: counter-screen: procaspase-7 (human) activation; recombinant procaspase-7, Ac-DEVD-pNA absorbance 405 nm; D23A/D198A/D206A triple mutant, cannot self-cleave; scale: DMSO 0, 5 µM enzyme 100; activation, % at 8.5 µM; P55210; 0.093% of 330,000 active;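 active = percent activation above the screen-wide mean plus 3 SD, cut at about 25% in these data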
Target sequence (P55210 whole entry D23A/D198A/D206A): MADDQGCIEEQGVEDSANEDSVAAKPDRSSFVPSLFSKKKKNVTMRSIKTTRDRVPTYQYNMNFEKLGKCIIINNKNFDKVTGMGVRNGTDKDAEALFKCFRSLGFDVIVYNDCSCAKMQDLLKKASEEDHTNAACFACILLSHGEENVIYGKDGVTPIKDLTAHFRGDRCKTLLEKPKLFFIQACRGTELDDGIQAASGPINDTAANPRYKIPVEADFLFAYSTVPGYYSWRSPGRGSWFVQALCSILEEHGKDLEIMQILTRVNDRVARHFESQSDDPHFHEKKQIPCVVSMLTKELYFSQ
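Replicates: singlicate. Assay system: Procaspase-7 triple mutant (PC-7 D3A). Signal: 405 nm absorbance of p-nitroaniline. Times: 1 h preincubation, 2 h reaction. Buffer or medium: Zinc-free HEPES pH 7.4 with 300 mM NaCl, 0.01% Triton X-100. Also added: DEVD-pNA substrate. Benchmarks: DMSO wells as 0%, DMSO with 5 µM added PC-7 as 100%.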
NR3A LBD binder: modulates the human NR3A ligand-binding domain | Tm shift relative to glycine control, % at 25 µM | 2.5% of 340,000 active | NR3A LBD differential scanning fluorimetry, Tm shift; 0% = protein alone, 100% = glycine-bound protein;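 active = melting temperature shift of at least 10% of the positive control shift, at one fixed dose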
procasp3 activ: activates human procaspase-3. P42574. recombinant procaspase-3 D3A, Ac-DEVD-pNA absorbance 405 nm. activation, % at 8.5 µM. 0.11% of 330,000 active;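 active = activation above the mean of all tested compounds plus 3 SD, cut at about 21% in these data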;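 note: 0% = DMSO alone and 100% = DMSO wells spiked with extra 5 µM PC-3 D3A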
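Test system: Procaspase-3 D3A mutant; medium: Zinc-free HEPES/NaCl buffer with 0.01% Triton X-100 at pH 7.4; reagent: DEVD-pNA substrate; doses: one concentration, 8.5 µM nominal, 0.8% DMSO; times: 1 h preincubation plus 2 h reaction at 25 °C; signal: Epi-absorbance at 405 nm of released p-nitroaniline, 0 and 120 min; replicates: singlicate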
MPTP block: inhibitors of mitochondrial permeability transition pore; 1.4% of 360,000 active; isolated mouse mitochondria, Ca2+ swelling absorbance, 30 min; inhibition, % at 10 µM;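 active = inhibition of 50% or more, scaled per plate between neutral and stimulator controls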;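 note: 0% = DMSO wells given calcium and 100% = 1 mM EGTA wells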
aDG glyco up: increases alpha dystroglycan glycosylation | Pro5-aDG cells, alpha-DG glycosylation AlphaScreen (IIH6); 0% Pro5, 100% B10-LARGE cell signal | activation, % at 10 µM | 0.22% of 360,000 active | AID 624168;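 active = activation of at least 8% versus controls, or a plate z-score of at least 8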;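 note: Pro5 are CHO cells carrying HIG-tagged alpha-DG that lacks glycosylation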
* hit, by the source's call. Hits are enriched below; roughly 3.7% of the tested compounds scored in any of these assays.

COc1ccc(-c2nn(-c3ccccc3)cc2/C=C2/SC(=S)N(CCC(=O)O)C2=O)cc1 was read as proCasp7 act -2.2, NR3A LBD binder 3.7, procasp3 activ -16.4, MPTP block 4.2 and aDG glyco up -0.3.
For CC(C)c1nc2sc3c(=S)nc[nH]c3c2c2c1CCC2 the results were proCasp7 act -13.6, NR3A LBD binder 38.2*, procasp3 activ -16.1, MPTP block 11.3 and aDG glyco up -0.1.
`OC(c1cccc(Cl)c1)c1nc(-c2csc3ccccc23)cs1` (stereo unspecified) gave MPTP block 1.8 and aDG glyco up 0.1.
O=C(Cc1ccccc1)Nc1ccc(C(=O)Nc2ccc(O)cc2)cc1 was read as proCasp7 act 4.9, NR3A LBD binder 35.2*, procasp3 activ 4.9, MPTP block -1.8 and aDG glyco up 0.3.
For CCCCN1C(=O)NC(NC(=O)c2ccco2)(C(F)(F)F)C1=O (stereo unspecified) the results were proCasp7 act 9.0, NR3A LBD binder -0.9, procasp3 activ -1.8, MPTP block 1.5 and aDG glyco up -0.1.
`COc1ccccc1NC(=S)NCCC(c1ccccc1)c1ccccc1` gave proCasp7 act -3.4, NR3A LBD binder 1.0, procasp3 activ 3.6, MPTP block 29.8 and aDG glyco up 0.5.
For Cc1cccnc1NC(=O)c1csnn1 the results were proCasp7 act 9.7, NR3A LBD binder 10.3*, procasp3 activ -0.6, MPTP block -0.3 and aDG glyco up 0.0.
`O=C(Nc1cccc(C(F)(F)F)c1)c1ccccc1NC(=O)C1CCCCC1` gave proCasp7 act 0.8, NR3A LBD binder 10.5*, procasp3 activ -0.7, MPTP block 38.9 and aDG glyco up -0.3.
Screening CCc1nnc(NC(=O)CSc2ccc(-c3ccc(-n4cccn4)cc3)nn2)s1 returned proCasp7 act -13.2, NR3A LBD binder 34.6*, procasp3 activ -7.7, MPTP block -0.7 and aDG glyco up 0.0.
`O=C(/C=C/c1cccnc1)c1ccc(NC(=O)c2cccc(Br)c2)cc1` gave proCasp7 act -1.7, NR3A LBD binder 26.4*, procasp3 activ 8.9, MPTP block -3.0 and aDG glyco up -0.5.
For O=C(Nc1ccc2c(c1)oc1ccccc12)c1ccncc1 the results were proCasp7 act 11.8, NR3A LBD binder 14.8*, procasp3 activ 0.7, MPTP block 0.0 and aDG glyco up 0.9.
COc1ccc(-n2nc([N+](=O)[O-])c(=NCCc3ccc(OC)c(OC)c3)n2O)cc1 was read as proCasp7 act 2.2, NR3A LBD binder 22.9*, procasp3 activ 1.4, MPTP block 7.8 and aDG glyco up 0.5.
N=c1oc2cc(O)ccc2cc1C(=O)Nc1ccc(Cl)cc1 was read as proCasp7 act 4.1, NR3A LBD binder 20.4*, procasp3 activ 0.1, MPTP block 4.1 and aDG glyco up -0.1.
`CC(C)C(=O)N1CCCC1(C)C(=O)Nc1ccc(-n2cncn2)cc1` (stereo unspecified) gave MPTP block -0.9 and aDG glyco up -0.1.
Cc1[nH]nc2c1C(c1ccc(-c3ccc(Cl)cc3)o1)C(C#N)=C(N)O2 (stereo unspecified) was read as proCasp7 act 7.0, NR3A LBD binder 14.4*, procasp3 activ 18.2, MPTP block 5.2 and aDG glyco up 0.3.
For O=C1C=C(Nc2ccccc2)c2ccccc2C1=O the results were NR3A LBD binder -1.7, MPTP block 4.1 and aDG glyco up 11.2*.
Screening Oc1ccccc1-c1cc(-c2ccc(F)cc2)n[nH]1 returned proCasp7 act 5.3, NR3A LBD binder -2.2, procasp3 activ 6.0, MPTP block 33.3 and aDG glyco up 0.1.
COc1ccc2[nH]c(C(=O)N/N=C/c3ccc(O)cc3O)cc2c1 was read as NR3A LBD binder 13.3*, MPTP block 0.9 and aDG glyco up 0.1.
For COc1cccc(/C(O)=C/c2nc3ccc(C(=O)NCCc4cccc(C)c4)cc3[nH]c2=O)c1 the results were proCasp7 act 1.4, NR3A LBD binder -3.2, procasp3 activ 8.5, MPTP block 1.4 and aDG glyco up 0.1.
COCCNC(=O)c1ccc(N2CC3CC(C2)c2cccc(=O)n2C3)c(NC(=O)c2ccccc2Cl)c1 (stereo unspecified) was read as MPTP block 0.7 and aDG glyco up 0.0.
